Measured values from ChEMBL document CHEMBL1133536, “Cation substitution in cationic phosphonolipids: a new concept to improve transfection activity and decrease cellular toxicity” (J Med Chem, 2000).
Several values for one entry are separate records, joined by “and”; a condition that tells them apart may be missing. Equal values may be shown once.

Assays:
[1] = biological target: T1, Aspartate aminotransferase, mitochondrial (Mus musculus) (UniProt P05202); test: In vivo toxic effect as serum aspartate aminotransferase (ASAT) 24 hr after 50 ug pTG11033 plasmid injection without co-lipid into mice; assay type: functional, organism-based
T1 sequence (whole entry): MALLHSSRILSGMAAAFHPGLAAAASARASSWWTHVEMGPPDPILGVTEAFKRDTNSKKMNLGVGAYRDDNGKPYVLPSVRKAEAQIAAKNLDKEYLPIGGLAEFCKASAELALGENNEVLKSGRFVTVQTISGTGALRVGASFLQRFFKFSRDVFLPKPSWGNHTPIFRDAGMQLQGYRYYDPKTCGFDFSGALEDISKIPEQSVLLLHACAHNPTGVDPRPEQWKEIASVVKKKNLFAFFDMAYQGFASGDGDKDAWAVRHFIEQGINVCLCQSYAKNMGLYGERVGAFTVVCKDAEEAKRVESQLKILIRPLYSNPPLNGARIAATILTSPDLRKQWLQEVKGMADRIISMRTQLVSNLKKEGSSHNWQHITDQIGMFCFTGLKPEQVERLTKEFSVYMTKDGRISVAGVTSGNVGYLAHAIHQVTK
Procedure, shortened: (§1)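 Female Swiss mice, 6 weeks old, given one 200 µL tail-vein injection of cationic phosphonolipid/pTG11033 lipoplexes (lipid:DNA charge ratio 4, 50 µg DNA per animal). Lipoplexes were held 30 min at room temperature beforehand. Serum was taken from coagulated blood 24 h later and transaminases measured on an automated analyser. Results are mean (SEM) of 6 animals. TI = transfected/control mouse transaminase level.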

[2] = biological target: T1, Aspartate aminotransferase, mitochondrial (Mus musculus); test: In vivo toxic effect as serum aspartate aminotransferase (ASAT) 24 hr after cholesterol complexed 50 ug pTG11033 plasmid injection into mice; assay type: functional, organism-based; procedure, shortened: as §1
[3] = In vivo toxic effect of alanine aminotransferase (ALAT) was determined 24 hr after mice were injected with 50 microg of pTG11033 plasmid complexed with compound into serum without co-lipid; assay type: ADME, organism-based; details: mouse; procedure, shortened: as §1
[4] = (§2) In vivo toxic effect of alanine aminotransferase (ALAT) was determined 24 hr after mice were injected with 50 microg of pTG11033 plasmid complexed with compound into serum with cholesterol; assay type: ADME, organism-based; design: unit not given beside the values; details: mouse; procedure, shortened: as §1
[5] = In vivo toxic effect of alanine aminotransferase (ALAT) was determined 24 hr after mice were injected with 50 microg of pTG11033 plasmid complexed with compound into serum with DOPE; assay type: ADME, organism-based; details: mouse; procedure, shortened: as §1
[6] = biological target: T1, Aspartate aminotransferase, mitochondrial (Mus musculus); test: In vivo toxic effect as serum aspartate aminotransferase (ASAT) 24 hr after DOPE complexed 50 ug pTG11033 plasmid injection into mice; assay type: functional, organism-based; procedure, shortened: as §1
[7] = as §2; assay type: ADME, organism-based; details: mouse; procedure, shortened: as §1
[8] = biological target: T1, Aspartate aminotransferase, mitochondrial (Mus musculus); test: Toxicity index as ratio of serum ASAT levels in transfected and control mice; assay type: functional; procedure, shortened: as §1

Compound	Toxicity [1]	Toxicity [2]	Toxicity [3]	Toxicity [4]	Toxicity [5]	Toxicity [6]	Toxicity [7]	TI [8]
CCCCCCCC/C=C/CCCCCCCCOP(=O)(CC[As+](C)(C)C)OCCCCCCCC/C=C/CCCCCCCC.[I-]	225	600	35	172	36	303	–	–
CCCCCCCC/C=C\CCCCCCCC(=O)OCC(C[N+](C)(C)C)OC(=O)CCCCCCC/C=C\CCCCCCCC.[Cl-] (stereo not given)	657	255	70	37	74	275	–	–
CCCCCCCCCCCCCCOP(=O)(CC[As+](C)(C)C)OCCCCCCCCCCCCCC.[I-]	79	190	26	–	34	155	41	1.47 [middle of 4 runs]
CCCCCCCC/C=C/CCCCCCCCOP(=O)(C[N+](C)(C)C)OCCCCCCCC/C=C/CCCCCCCC.[I-]	900	225	250	70	30	125	–	–
CCCCCCCCCCCCCCOP(=O)(C[N+](C)(C)C)OCCCCCCCCCCCCCC.[I-]	80	75	25	24	31	130	–	1.12 [middle of 4 runs]
CCCCCCCCCCCCCCOP(=O)(CC[P+](C)(C)C)OCCCCCCCCCCCCCC.[I-]	120	174	55	34	39	145	–	1.69 (2×) and 2.39 and 2.45
CCCCCCCC/C=C/CCCCCCCCOP(=O)(CC[P+](C)(C)C)OCCCCCCCC/C=C/CCCCCCCC.[I-]	250	685	35	–	65	646	184	–
